Assay results: paper PMC12215001 (Scientific Reports, 2025)

What was measured:
N/P(14) cells [1] = experiment: Western blot analysis; type: cell-based
How it was run: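 N/P(14) cells were treated two ways: a concentration series for 24–48 h, or 10 µM for 6–48 h. Lysis was in SDS buffer, followed by SDS-PAGE and PVDF blotting. Probes: caspases, PARP, a CK2 substrate consensus (pS/pT)DXE antibody, and phospho-Akt (S129)/Akt and phospho-XRCC1. Bands were normalized to GAPDH as fold of control. Mean±S.D., n = 3, one-way ANOVA with Dunnett.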

N/P(14) cells [2] = experiment: RT-qPCR and Western blot of base excision repair genes; type: cell-based; conditions: 5 µM, 24 h (RT-qPCR)
How it was run: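 For mRNA, cells got 5 µM test compound for 24 h. RNA was taken by TRIzol with 1-bromo-3-chloropropane phase separation and isopropanol precipitation, reverse-transcribed, then run by green-dye qPCR with gene-specific primers (n = 3, unpaired two-tailed t-test). Protein levels were read by western blot, with band densities normalized to GAPDH.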

N/P(14) cells [3] = experiment: SRB assay, combination index; type: cell-based; conditions: 48 h, CI below one indicates synergism
How it was run: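 N/P(14) cells got doxorubicin or mitomycin C, with or without test compound, for 48 h. Growth was measured by SRB staining: TCA fixation, 1% acetic acid wash, Tris solubilization, absorbance at 515 nm. Combination index was computed from the combined dose–effect data; CI < 1 taken as synergism.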

[4] = test system: N/P(14) cells (cisplatin-resistant subline of NTUB1); experiment: SRB assay, cell growth inhibition; type: cell-based
How it was run: (§1)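 Cell lines: NTUB1 and N/P(14) in RPMI 1640, J82 in EMEM, and J82R (J82 adapted stepwise to 10 µM cisplatin); all in 10% FBS at 37 °C, 5% CO2, passage <10, mycoplasma-tested. SV-HUC-1 was grown in F12K. Cells were treated 48 h in 96-well plates, then TCA-fixed (10%) and stained with 0.4% SRB. After 1% acetic acid washes, dye was dissolved in 10 mM Tris base and read at 515 nm. GI50 = concentration giving 50% growth inhibition.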

[5] = test system: J82R cells (cisplatin-resistant subline of J82); experiment: SRB assay, cell growth inhibition; type: cell-based; conditions: 48 h
How it was run: as §1

N/P(14) cells [6] = experiment: Cell cycle analysis, propidium iodide staining and flow cytometry; type: cell-based; conditions: 24-48 h, time- and concentration-dependent
[7] = test system: SV-HUC-1 cells (normal uroepithelial); experiment: SRB assay, cell growth inhibition; type: cell-based; conditions: SV-HUC1, 48 h
How it was run: as §1

J82R cells = experiment: Western blot analysis; type: cell-based; conditions: 24-48 h
How it was run: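 J82R cells got the indicated test compound concentrations for 24–48 h. Proteins were extracted in SDS lysis buffer, run on SDS-PAGE, transferred to PVDF, and probed for caspase-3, -8, -9 and PARP. Band densities were normalized to GAPDH and expressed as fold of untreated control. Mean±S.D., n = 3–4, one-way ANOVA with Dunnett's test.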

CK2α = CK2α (Homo sapiens, UniProt P68400); experiment: In vitro CK2α kinase activity assay; type: biochemical; conditions: 10-dose, threefold serial dilution starting at 100 µM, 10 µM ATP
CK2α, sequence (P68400 whole entry): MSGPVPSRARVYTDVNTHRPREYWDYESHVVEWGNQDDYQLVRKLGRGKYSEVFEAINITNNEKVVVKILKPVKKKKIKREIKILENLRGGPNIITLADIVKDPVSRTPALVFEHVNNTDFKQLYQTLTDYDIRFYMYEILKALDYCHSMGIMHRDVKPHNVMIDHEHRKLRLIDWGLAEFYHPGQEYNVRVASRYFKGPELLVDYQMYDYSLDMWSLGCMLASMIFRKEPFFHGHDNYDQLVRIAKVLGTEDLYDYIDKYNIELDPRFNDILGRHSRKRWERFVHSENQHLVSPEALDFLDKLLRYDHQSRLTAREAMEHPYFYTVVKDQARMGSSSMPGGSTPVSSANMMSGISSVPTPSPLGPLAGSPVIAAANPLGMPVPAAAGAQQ

J82 cells = experiment: SRB assay, cell growth inhibition; type: cell-based; conditions: 48 h
How it was run: as §1

NTUB1 cells = experiment: SRB assay, cell growth inhibition; type: cell-based; conditions: 48 h
How it was run: as §1

In the case of `O=C(O)c1ccc2c(c1)nc(Nc1cccc(Cl)c1)c1ccncc12` [CX-4945, reference compound], the PARP cleavage (N/P(14) cells [1]; 24 h) is reported as “increased” and the “phosphorylation of the downstream targets Akt and XRCC1” value (N/P(14) cells [1]; 24 h, concentration-dependent) is reported as “decreased”.
In the case of `O=c1cc(-c2ccc(Oc3c(O)cc4oc(-c5ccc(O)cc5)cc(=O)c4c3O)cc2)oc2cc(O)cc(O)c12` [Hinokiflavone], the “mRNA and protein levels of MUTYH, OGG1, and XRCC1” value (N/P(14) cells [2]) is reported as “reduced”, the “combination index (CI)” value (N/P(14) cells [3]; HNK with doxorubicin) is reported as “below 1” and the “combination index (CI)” value (N/P(14) cells [3]; HNK with mitomycin C) is reported as “below 1”. The GI50 ([4]; NTUB1, 48 h) was 1.48 µM, the GI50 [5] was 0.98 µM and the “cleavage of caspase-3, caspase-8, caspase-9, and PARP” value (N/P(14) cells [1]; 24-48 h) was “enhanced”. For the same compound, the “phosphorylation of the CK2 substrate consensus sequence ((pS/pT)DXE)” value (N/P(14) cells [1]; 24 h and 48 h, concentration-dependent) was “suppressed”, the “accumulation of cells in the sub-G1 phase” value (N/P(14) cells [6]) was “significantly increased” and the GI50 [7] was 4.09 µM. For the same compound, the “cleavage of caspase-3, caspase-8, caspase-9, and PARP” value (J82R cells) was “enhanced” and the CK2α kinase activity (CK2α) was “inhibited CK2α activity in a concentration-dependent manner”.
Work on `N.N.[Cl][Pt][Cl]` [cisplatin, reference compound] yielded a GI50 ([4]; N/P(14) cells, 48 h, SRB assay) of 47.4 µM, a GI50 ([5]; J82R cells, SRB assay) of 9.47 µM and a GI50 (J82 cells) of 2.58 µM. The GI50 (NTUB1 cells) was 7.89 µM.
